# Source: PubChem BioAssay (several laboratories)
# Compounds with a hit are over-represented: about 2.2% of the library has one in this group of screens.
# bCat KO growth = primary screen for growth suppressors in beta-catenin knockout HCT116 cells (colon tumor, human) | 1.5% of 140,000 active | viability, % at 10 µM | HCT116 beta-catenin knockout viability, CellTiter-Glo, 60 h; hits give low values | AID 818, 2007;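 active = viability at or under a set limit, the compound median less 4 SD, cut at about 6% in these data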;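 note: 0% = Hyamine 1622 control at 20 µM and 100% = untreated cell control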
# Autophagy HCS = autophagy modulators in MEF cells, primary screen, imaging, high-content, MEF GFP-LC3. MEF GFP-LC3 puncta imaging; test concentration mostly 10 µM. calls only at 10 µM (by protocol). 0.98% of 190,000 active;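 active = percentage of spot-positive cells more than 3 SD above its plate mean, without a fluorescence outlier flag or 80% toxicity; inconclusive = no clear call, values can overlap the other calls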;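 note: spot-positive cell cutoff set from DMSO-treated cells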
# SDO1 yeast rescue = growth rescue of sdo1-depleted yeast, primary screen, S. cerevisiae, bone marrow failure model; 0.21% of 140,000 active; S. cerevisiae sdo1-depleted JHY4D growth rescue, OD600 30 h; hits give high values; pdr5 snq2 efflux-pump mutant strain; z-score at 10 µM;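 active = z-score above 3 at both the 24 hr and the 30 hr optical density reads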;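 note: z-score against mean and SD of all compound wells on the same plate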
# HCT116 PTEN-null = growth suppression of PTEN-null HCT116, primary screen, cell-based, CellTiter-Glo; HCT116 PTEN-null viability, 60 h; hits give low values; viability, % at 10 µM; 1.2% of 140,000 active; AID 827, 2007;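 active = viability at or below a set limit, 4 SD under the median of all tested compounds, cut at about 3.7% in these data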;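 note: PTEN knockout HCT116 line with beta catenin targeted HCT116 as companion control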
# Dynein cargo inh = inhibitors of GR-EGFP nuclear translocation, primary screen, dynein cargo transport inhibitor project, imaging, high-content, 3617.4 mouse cells. test concentration mostly 20 µM; stimulated with dexamethasone, 1 µM; hits give low values. z-score, hits read low. 0.47% of 220,000 active;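 active = plate z-score of nuclear minus cytoplasmic receptor signal below a set negative limit, without overly bright fluorescence or cell loss, cut at about -3.5 in these data, passing the limit was not always enough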;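 note: z-score of nuclear minus cytoplasmic ring GR-EGFP intensity difference per well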
#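 Schedule: 48 h induction, then 1 h compound, then 30 min agonist, 37 °C. Buffer or medium: tetracycline-free induction medium containing charcoal-stripped FBS. Reagent: 1.0 µM final dexamethasone stimulus. Evaluation: nuclear versus cytoplasmic GR-EGFP signal, averaged per well. Signal: high-content fluorescence imaging after fixation.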
# The depositor's hits bear a star; i = inactive; ? = inconclusive; . = no result given; + = active, no number.
SMILES,bCat KO growth,Autophagy HCS,SDO1 yeast rescue,HCT116 PTEN-null,Dynein cargo inh
CCC1=Nc2cc(C(=O)NCCCOC)ccc2Sc2ccccc21,20.7,+,-0.11,15.5,0.229
COc1ccc(CC(=O)Nc2ccc(-c3noc(-c4cc(OC)c(OC)c(OC)c4)n3)cc2)cc1,72.3,+,-2.41,64.8,0.856
Cc1cccc(Nc2nnc(SCC(=O)NC(=O)Nc3ccc4c(c3)OCCO4)s2)c1,0.6*,i,-0.7,0.8*,0.416
COC(=O)c1ccc(COc2ccccc2/C=C(\C#N)C(=O)Nc2c(C)cccc2C)cc1,2.4*,i,-0.75,1.8*,-0.921
COc1ccc(-n2nnnc2S(=O)(=O)CC(=O)N2CCCCC2)cc1,1.7*,i,-0.95,1.3*,-3.89*
CCOc1ccc2nc(C)cc(Nc3ccc4c(c3)OCCO4)c2c1,0.7*,i,0.14,0.8*,-0.0606
CC(C)(C)Cc1nc(-c2ccc(Cl)cc2)no1,106.3,i,1.07,104.5,3.01
COc1cc(/C=C/C(=O)c2ccc(O)cc2)ccc1OCC#N,2.7*,i,-0.63,1.7*,0.785
NN1C(=O)NC(c2ccccc2)(c2ccccc2)C1=O,.,i,.,.,-0.38
N#Cc1ccccc1Cn1cc(/C=N/Nc2ccc([N+](=O)[O-])cn2)c2ccccc21,.,i,.,.,-3.06
Cc1csc(NC(=O)/C=C/c2ccc3c(c2)OCO3)n1,94.8,i,0.09,105.1,-0.652
CCOC(=O)c1c(NC(=S)NC(=O)c2ccc(Cn3cc(Cl)cn3)o2)sc2c1CCC(C)C2 (centres undefined),1.9*,i,-0.38,1.5*,-0.147
Cc1ccc(NC(=O)CN2C(=O)C3C4C=CC(C4)C3C2=O)cc1 (centres undefined),.,+,.,.,0.77
O=C(COC(=O)c1c2c(nc3ccccc13)CCCCC2)c1ccc(Cl)s1,78.1,i,-1.1,63.5,-0.675
Cc1ccc(NC(=O)CSc2nc(C)c(Cc3ccccc3)c(=O)[nH]2)cc1C,.,i,.,.,1.07
CCCNC(=S)NNC(=O)c1cccs1,.,i,.,.,-0.571
COc1ccc(C[C@H]2CN3C(=NC[C@@H]3Cc3ccccc3)N2CCNC(=O)c2ccc(C)c(Br)c2)cc1,.,+,.,.,-4.36
COc1ccc(OC)c2c1C(=O)C(Cl)=C(Cl)C2=O,.,.,.,.,-5.38*
O=C(Nc1ccc(N2CCCC2)cc1)c1ccc(Br)o1,102.6,i,0.01,93.3,0.361
Cc1ccc(/C=C/C(O)=C2/C(=O)N(C)C3(C)CC2c2ccccc2O3)cc1 (centres undefined),5.4*,i,-1.59,3.0*,-1.51
Cc1ccccc1-n1c(SCC(=O)N/N=C/c2c(C)nn(-c3ccccc3)c2C)nc2ccccc2c1=O,54.6,i,0.37,44.2,0.846
CC1CCN(CCCNC(=O)c2ccc(CSCc3cccc(Cl)c3)o2)CC1,69.3,+,0.41,81.0,-0.246
CCNCC(=O)Nc1ccc(N2CCOCC2)cc1,.,+,.,.,0.364
COC(=O)Nc1nc2ccc(-c3n[nH]c(=O)c4ccccc34)cc2[nH]1,67.8,i,1.07,71.8,1.42
Cc1ccc2nc(C)cc(Nc3ccc4c(c3)OCCO4)c2c1,9.9,i,0.47,12.2,1.32
SMILES,bCat KO growth,Autophagy HCS,SDO1 yeast rescue,HCT116 PTEN-null,Dynein cargo inh
O=c1c2c3c(sc2nc2n1CCCCC2)C(O)CCC3 (centres undefined),.,i,.,.,1.63
CNc1nc(SCc2ccccc2Cl)nc2c1CCCC2,72.0,i,-2.35,59.0,.
OCCN1CCN(CCCN2c3ccccc3Sc3ccc(Cl)cc32)CC1,1.5*,i,-0.98,2.3*,2.48
O=C(/C=C/c1ccco1)NC(=S)Nc1cc(-c2nc3ccccc3s2)ccc1Cl,2.6*,i,0.15,1.6*,-1.28
Cc1ccc(S(=O)(=O)c2cc3ccccc3oc2=Nc2ccc3c(c2)OCO3)cc1,80.9,+,-0.78,90.3,1.59
COC(=O)c1ccc2c(=O)[nH]c(CSc3nc(C)cs3)nc2c1,.,+,.,.,-0.78
C(=N\N(c1ccccc1)c1ccccc1)/c1ccc(N2CCOCC2)s1,89.5,i,-0.54,91.2,0.656
O=[N+]([O-])c1ccc(-n2nncc2-c2ccc(Cl)cc2)cc1,97.9,i,-0.04,102.8,-0.945
COc1ccc(OC)c(-c2csc(N(CC3CCCO3)C(=O)C3CCCCC3)n2)c1 (centres undefined),.,+,.,.,1.76
COc1cc2c(cc1OC)C(SC)=NC(C)(C)C2,2.2*,i,0.65,11.5,-2.24
Cc1ccc2[nH]c(O)c(N=Nc3nc4ccccc4s3)c2c1,.,.,.,.,-0.638
C=CCOc1ccc2nc(NC(=O)OC)[nH]c2c1,13.1,+,0.52,15.6,-0.631
OC(COCC(F)(F)C(F)(F)C(F)(F)C(F)F)Cn1c2ccc(Cl)cc2c2cc(Cl)ccc21 (centres undefined),2.2*,i,-1.26,1.7*,-0.574
CCOC(=O)N/N=C\c1ccc(OC(=O)c2ccc3c(c2)OCO3)cc1,.,+,.,.,0.507
COc1ccc(/C=C/C(O)=C2/C(=O)NC3(C)CC2c2ccccc2O3)c(OC)c1OC (centres undefined),.,i,.,.,-1.67
O=C(O)c1cccc2c1C(=O)c1ccccc1C2=O,.,+,.,.,-1.51
CCC1(C)Cc2ccccc2C(=S)N1 (centres undefined),.,i,.,.,0.33
CCOC(=O)NC(CC(=O)O)c1ccc(OC)cc1 (centres undefined),92.2,i,-0.22,91.6,-0.767
CCCCCCCCCCCCCCCCn1cc[n+](C)c1,.,+,.,.,0.878
Cc1ccc(NC(=O)CCCN2C(=O)/C(=C/C=C/c3ccccc3)SC2=S)cc1,6.5,i,-0.82,2.4*,1.16
Cc1ccc(-c2nc3ccccc3s2)cc1NC(=S)NC(=O)c1cccc2ccccc12,1.3*,i,-0.93,1.7*,0.791
COc1cccc(N2CC(O)Cn3c2nc2c3c(=O)n(CCCc3ccccc3)c(=O)n2C)c1 (centres undefined),66.9,i,1.13,74.0,-0.237
Cc1c2ccccc2nc2c(F)c(N(C)C)c(F)c(F)c12,46.0,+,-0.49,45.0,-1.73
COc1ccc(C[C@H]2CN3C(=NC[C@H]3Cc3ccccc3)N2CCNC(=O)c2ccc(C)c(Br)c2)cc1,.,.,.,.,-0.533
COc1ccc(Cc2c[nH]c(=O)[nH]c2=O)cc1,87.1,i,0.34,91.8,-0.934
COc1cc(NC(=O)c2ccco2)c(OC)cc1NC(=O)c1cc(OC)c(OC)c(OC)c1,65.7,i,0.07,83.0,2.99
O=C(NCC(c1ccco1)N1CCCC1)c1ccccc1F (centres undefined),107.5,i,1.01,110.9,-0.771
COCCn1c(N)c(C(=O)Nc2sc3c(c2C(=O)OC)CCCC3)c2nc3ccccc3nc21,4.0*,i,-0.52,4.4,-0.577
